In ChEMBL document CHEMBL4725242, “Discovery of GS-9688 (Selgantolimod) as a Potent and Selective Oral Toll-Like Receptor 8 Agonist for the Treatment of Chronic Hepatitis B” (J Med Chem, 2020):

Tests used:
Homo sapiens = organism: Homo sapiens; test: Selectivity ratio of EC50 for TLR7 in human cryopreserved PBMC assessed as induction of IFNalpha production to EC50 for TLR8 in human cryopreserved PBMC assessed as induction of IL-12p40 production
Procedure, shortened: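 Cryopreserved healthy-donor human PBMC, recovered 2 h at 37°C/5% CO2, then 100k cells/well in RPMI/10% FBS exposed 24 h at 37°C to a 10-point half-log dilution series (0.5% final DMSO). Supernatant IFNα-2a quantified by MSD electrochemiluminescence immunoassay. Normalized to 10 µM GS-9620 positive and DMSO negative controls; EC50 from 4-parameter logistic fit. For the ratio, divided by the IL-12p40 EC50 from the same PBMC screen.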

[1] = Clearance in dog hepatic microsomes at 2 uM measured up to 60 mins in presence of NADPH generating system by LC-MS/MS analysis; type: ADME, Canis lupus familiaris, Microsome; settings: liver microsomes
[2] = Cmax in Sprague-Dawley rat at 5 mg/kg, po administered via gavage by HPLC-MS analysis; type: ADME, organism-based; set-up: route oral, dose 5 mg/kg; settings: in vivo
Procedure, shortened: (§1)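 Oral dosing in 2% ethanol/40% PEG 300/58% 0.01N HCl: Sprague Dawley rats 5 mg/kg, beagle dogs 0.5 mg/kg, cynomolgus monkeys 3 mg/kg.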

[3] = Oral bioavailability in Sprague-Dawley rat at 5 mg/kg administered via gavage by HPLC-MS analysis; type: ADME, organism-based; settings: in vivo; procedure, shortened: as §1
[4] = AUC (infinity) in Beagle dog at 0.5 mg/kg, po administered via gavage by HPLC-MS analysis; type: ADME, organism-based, Canis lupus familiaris; set-up: route oral, time infinity, dose 0.5 mg/kg; settings: in vivo; procedure, shortened: as §1
[5] = Oral bioavailability in cynomolgus monkey at 3 mg/kg administered via gavage by HPLC-MS analysis; type: ADME, organism-based, Macaca fascicularis; settings: in vivo; procedure, shortened: as §1
[6] = target: T1, Toll-like receptor 8 (Homo sapiens) (UniProt Q9NR97); test: Agonist activity at human TLR8 expressed in HEK293 cells assessed as increase in NF-kappaB activation incubated for 24 hrs by quanti-blue SEAP reporter gene assay; type: cell-based; settings: filed as agonist
T1 sequence (whole entry): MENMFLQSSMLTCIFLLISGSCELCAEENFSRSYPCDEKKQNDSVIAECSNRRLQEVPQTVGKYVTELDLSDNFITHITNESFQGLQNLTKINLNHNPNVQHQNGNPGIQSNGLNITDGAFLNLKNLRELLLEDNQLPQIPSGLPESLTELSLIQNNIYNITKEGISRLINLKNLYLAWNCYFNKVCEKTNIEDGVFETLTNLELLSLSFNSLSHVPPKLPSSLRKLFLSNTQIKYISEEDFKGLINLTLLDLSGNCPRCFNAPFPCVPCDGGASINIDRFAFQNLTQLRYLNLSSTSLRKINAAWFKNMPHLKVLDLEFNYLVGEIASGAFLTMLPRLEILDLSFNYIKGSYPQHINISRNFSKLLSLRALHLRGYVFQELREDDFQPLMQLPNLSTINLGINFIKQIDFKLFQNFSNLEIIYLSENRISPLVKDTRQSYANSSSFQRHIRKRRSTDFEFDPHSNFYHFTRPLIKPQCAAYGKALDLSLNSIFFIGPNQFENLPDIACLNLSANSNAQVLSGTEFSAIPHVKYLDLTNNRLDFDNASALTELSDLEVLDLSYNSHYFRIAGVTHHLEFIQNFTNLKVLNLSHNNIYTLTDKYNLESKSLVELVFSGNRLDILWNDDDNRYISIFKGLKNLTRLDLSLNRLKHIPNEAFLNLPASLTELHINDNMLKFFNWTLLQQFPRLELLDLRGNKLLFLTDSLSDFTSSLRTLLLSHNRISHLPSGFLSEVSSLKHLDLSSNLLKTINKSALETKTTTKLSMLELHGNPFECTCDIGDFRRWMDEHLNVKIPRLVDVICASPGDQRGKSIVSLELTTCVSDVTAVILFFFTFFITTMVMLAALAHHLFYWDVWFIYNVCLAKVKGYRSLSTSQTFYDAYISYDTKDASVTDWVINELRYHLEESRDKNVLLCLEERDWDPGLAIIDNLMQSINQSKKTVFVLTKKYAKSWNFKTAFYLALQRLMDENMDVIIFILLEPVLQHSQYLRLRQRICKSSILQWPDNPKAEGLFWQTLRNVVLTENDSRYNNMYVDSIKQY
Procedure, shortened: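 HEK293 cells stably expressing human TLR8 reporter. Value taken as the minimum effective concentration (MEC), defined as the concentration giving a 3-fold increase in reporter signal above background.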

[7] = target: T2, Toll-like receptor 7 (Homo sapiens) (UniProt Q9NYK1); test: Agonist activity at human TLR7 expressed in HEK293 cells assessed as increase in NF-kappaB activation incubated for 24 hrs by quanti-blue SEAP reporter gene assay; type: cell-based; settings: filed as agonist
T2 sequence (whole entry): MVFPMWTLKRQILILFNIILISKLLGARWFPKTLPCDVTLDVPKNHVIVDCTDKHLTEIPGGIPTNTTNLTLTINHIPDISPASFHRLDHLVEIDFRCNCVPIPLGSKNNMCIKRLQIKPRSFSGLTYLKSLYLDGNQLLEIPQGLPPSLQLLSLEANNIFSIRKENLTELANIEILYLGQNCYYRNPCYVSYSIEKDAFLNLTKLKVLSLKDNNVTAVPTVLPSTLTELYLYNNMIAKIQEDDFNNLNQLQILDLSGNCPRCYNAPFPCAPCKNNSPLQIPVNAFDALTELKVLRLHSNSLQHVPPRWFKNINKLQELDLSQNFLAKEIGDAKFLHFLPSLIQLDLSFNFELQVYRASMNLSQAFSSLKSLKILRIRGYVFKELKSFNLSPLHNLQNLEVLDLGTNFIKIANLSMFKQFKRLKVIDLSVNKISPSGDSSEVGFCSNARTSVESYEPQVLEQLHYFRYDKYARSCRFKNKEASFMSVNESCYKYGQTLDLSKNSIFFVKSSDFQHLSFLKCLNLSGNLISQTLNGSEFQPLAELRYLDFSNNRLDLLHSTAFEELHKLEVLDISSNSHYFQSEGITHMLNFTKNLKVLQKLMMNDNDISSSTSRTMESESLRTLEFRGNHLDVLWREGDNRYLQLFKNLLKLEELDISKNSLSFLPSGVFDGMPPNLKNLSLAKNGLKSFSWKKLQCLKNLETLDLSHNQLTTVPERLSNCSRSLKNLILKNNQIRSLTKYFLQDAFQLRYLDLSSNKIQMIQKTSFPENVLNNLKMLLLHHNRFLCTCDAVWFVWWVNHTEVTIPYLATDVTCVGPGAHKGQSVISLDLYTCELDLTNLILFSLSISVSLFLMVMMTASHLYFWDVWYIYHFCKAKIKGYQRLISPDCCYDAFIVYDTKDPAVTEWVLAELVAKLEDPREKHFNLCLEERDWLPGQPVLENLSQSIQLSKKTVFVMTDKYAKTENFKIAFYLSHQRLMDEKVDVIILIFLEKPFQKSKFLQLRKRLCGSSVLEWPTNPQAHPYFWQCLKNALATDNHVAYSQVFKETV
Procedure, shortened: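 HEK293 cells stably expressing individual human TLRs or other innate immune receptors, used as reporter gene assays. Minimum effective concentration defined as the level giving a 3-fold rise over background.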

## CCCC[C@](C)(CO)Nc1nc(N)nc2cc(F)cnc12 [SELGANTOLIMOD]
Homo sapiens
  Ratio EC50: > 185
[1]
  CLhep predicted at 2 µM: 28.3 mL/min/kg
[2]
  Cmax: 517 nM
[3]
  bioavailability: 8.8%
[4]
  AUC(0-inf): 0.0118 µM·h
[5]
  bioavailability: 0.3%
[6]
  MEC: 49 nM
[7]
  MEC: 5.2 µM
